Screens from PubChem.
sPLA2-III inh = Inhibits HGIII-sPLA2 liposome hydrolysis, primary screen; Q9NZ20; QFRET BODIPY PC-A2 liposome hydrolysis, fluorescence; inhibition, % at 12.2 µM; 370,000 tested, 0.56% active; AID 743126;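 active = inhibition above mean plus 3 SD of compounds lying within the high and low control bounds, cut at about 19% in these data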
Target sequence (Q9NZ20 whole entry, looked up): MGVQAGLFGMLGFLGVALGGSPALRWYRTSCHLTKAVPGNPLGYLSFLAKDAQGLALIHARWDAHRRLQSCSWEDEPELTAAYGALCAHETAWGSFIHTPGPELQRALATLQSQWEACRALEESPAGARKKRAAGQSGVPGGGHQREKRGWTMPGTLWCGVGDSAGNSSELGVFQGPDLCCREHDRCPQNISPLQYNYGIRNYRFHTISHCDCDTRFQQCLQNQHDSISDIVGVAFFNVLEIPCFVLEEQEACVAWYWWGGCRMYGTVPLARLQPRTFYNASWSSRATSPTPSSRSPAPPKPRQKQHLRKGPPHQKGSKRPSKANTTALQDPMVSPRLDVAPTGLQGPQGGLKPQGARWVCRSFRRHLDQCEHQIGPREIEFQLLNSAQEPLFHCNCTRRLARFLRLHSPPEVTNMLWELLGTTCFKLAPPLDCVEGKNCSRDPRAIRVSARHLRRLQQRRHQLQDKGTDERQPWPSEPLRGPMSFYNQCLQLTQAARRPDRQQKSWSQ
Efflux pump inh = blocks antifungal efflux pumps in multiplex yeast assay; S. cerevisiae Candida pump triplex, Nile Red efflux; inhibition, % at 10 µM; 330,000 tested, 0.44% active; AID 485275;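 active = plate passing quality check with inhibition over a set limit, or well fluorescence over plate mean plus 4 SD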;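 also: Nile Red retained in pooled yeast measured as flow cytometry median fluorescence; higher means more Nile Red kept so more efflux inhibition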
TAG inh = triacylglycerol accumulation inhibition; H9c2 cells, Nile Red lipid (TAG) fluorescence; cells loaded with 200 µM oleic acid; inhibition, % at 12.5 µM; 230,000 tested, 0.66% active; AID 651582;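 active = pattern-corrected inhibition of lipid staining of at least 50% with the nuclear-stain viability signal not falling by more than 50%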
MT1-MMP act inh = inhibitors of human MT1-MMP activation. GFP/RFP ratio change, % at 20 µM. P50281. HT1080 RFP-PRO-GFP cells, GFP/RFP ratio fluorescence, overnight; percent of plate control window, DMSO zero. AID 651647. 360,000 tested, 0.061% active;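 active = GFP/RFP ratio change of at least 30% with cell ATP level not reduced by more than half and red fluorescence within 50% of control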
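Assay system: HT1080 cells carrying an RFP-PRO-GFP reporter | Dosing: Single dose of 20 µM compound, 1% DMSO final | Incubation: Cells overnight before dosing, compound overnight, 37 °C, 5% CO2 | Evaluation: GFP/RFP fluorescence ratio | Control set: DMSO and RFP-L50D-GFP cell wells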
sPLA2 confirm = human GIII-sPLA2 inhibition, confirmation; inhibition, % at 12.2 µM; recombinant hGIII-sPLA2, BODIPY PC-A2 QFRET fluorescence; 2,000 tested, 34% active; shares compounds with sPLA2-III inh;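 active = mean inhibition across triplicates above the hit cutoff set in the earlier primary screen, cut at about 19% in these data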
BODIPY interf = optically interferes with 535nm fluorescence in sPLA2 counter-screen. shares compounds with sPLA2-III inh. BODIPY FL product fluorescence interference, QFRET. inhibition, % at 12.2 µM. 2,000 tested, 8.5% active. AID 743282;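 active = average inhibition above the solvent-only control mean plus 3 SD, cut at about 6% in these data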
BODIPY interf DR = counter-screen for HGIII-sPLA2 inhibitors: 535nm fluorescence interference, dose response; shares compounds with sPLA2-III inh; BODIPY FL product fluorescence interference, cell-free; IC50, µM; 240 tested, under 10 active; AID 743455;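 active = IC50 at or below 10 µM; inactive = IC50 above 10 µM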
Numbers stand for hits. Hits are enriched below; roughly 1.3% of the tested compounds scored in any of these assays.

Screening Cc1cc2c(=Cc3ccc(N(C)C)cc3)c3ccccc3n2[n+]1C returned sPLA2-III inh inactive, TAG inh inactive and MT1-MMP act inh inactive.
Screening O=C(Cc1ccccc1)NN1C(=O)C2C(C1=O)C1C=CC2C12CC2 (configuration not stated) returned sPLA2-III inh inactive, Efflux pump inh inactive and MT1-MMP act inh inactive.
`COc1cc(/C=N/N=C(\N)c2nonc2N)ccc1O` gave sPLA2-III inh 25, Efflux pump inh inactive, TAG inh inactive, MT1-MMP act inh inactive, sPLA2 confirm inactive and BODIPY interf inactive.
Screening Cc1ccc(-c2sc(C(=O)NN)c(C)c2C#N)cc1 returned sPLA2-III inh 24, Efflux pump inh inactive, TAG inh inactive, MT1-MMP act inh inactive, sPLA2 confirm inactive and BODIPY interf inactive.
O=C(O)C1CC=CCC1C(=O)N1CCN(c2nc(-c3ccccc3)c3ccccc3n2)CC1 (configuration not stated) was read as sPLA2-III inh inactive, Efflux pump inh inactive, TAG inh inactive and MT1-MMP act inh inactive.
Cc1ccc(NS(=O)(=O)c2ccc(Cl)c(C(=O)Nc3cccc(C(=O)O)c3)c2)cc1 was read as sPLA2-III inh inactive, Efflux pump inh inactive, TAG inh inactive and MT1-MMP act inh inactive.
`CCOC(=O)c1c(C)[nH]c(C(=O)COC(=O)COc2ccccc2C=O)c1C` gave sPLA2-III inh 20, Efflux pump inh inactive, MT1-MMP act inh inactive, sPLA2 confirm inactive and BODIPY interf inactive.
COc1ccccc1N1CCN(N=Cc2ccccc2Br)CC1 was read as sPLA2-III inh 19, sPLA2 confirm inactive and BODIPY interf inactive.
For COc1ccc(NC(=O)c2ccccc2NC(=O)c2ccccc2C(=O)O)c(OC)c1 the results were sPLA2-III inh 22, Efflux pump inh inactive, MT1-MMP act inh inactive, sPLA2 confirm inactive and BODIPY interf inactive.
For CCOC(=O)c1nn(-c2ccc(F)cc2)c(=O)c(C#N)c1C the results were sPLA2-III inh inactive, Efflux pump inh inactive and TAG inh inactive.
For O=C(O)c1ccccc1N=Nc1ccc(O)cc1 the results were sPLA2-III inh inactive, Efflux pump inh inactive, TAG inh inactive and MT1-MMP act inh inactive.
For COc1ccc(O)c(/C=N/NC(=S)NCCc2ccccc2)c1 the results were sPLA2-III inh inactive, Efflux pump inh inactive and MT1-MMP act inh inactive.
For CCN(CC)CCn1c(-c2ccccc2)nc(=S)c2c1CC(C)(C)OC2 the results were sPLA2-III inh 21, Efflux pump inh inactive, TAG inh inactive, MT1-MMP act inh inactive, sPLA2 confirm inactive and BODIPY interf inactive.
CCCCOC(=O)Nc1ccccc1C(=O)N1CCCC1 was read as sPLA2-III inh 22, Efflux pump inh inactive, MT1-MMP act inh inactive, sPLA2 confirm inactive and BODIPY interf inactive.
O=C(O)CCN1C(=O)c2ccccc2Sc2ncccc21 was read as sPLA2-III inh 23, Efflux pump inh inactive, MT1-MMP act inh inactive, sPLA2 confirm inactive and BODIPY interf inactive.
Oc1c(N=Nc2ccc(F)cc2)ccc2ccccc12 was read as sPLA2-III inh inactive, Efflux pump inh inactive and MT1-MMP act inh inactive.
For O=C(NC(=S)NCCc1ccccc1)c1cccc(Cl)c1 the results were sPLA2-III inh inactive, Efflux pump inh inactive, TAG inh inactive and MT1-MMP act inh inactive.
`Cc1ccc(N(CC(=O)N(C)Cc2ccccc2)S(C)(=O)=O)cc1C` gave sPLA2-III inh inactive, Efflux pump inh inactive, TAG inh inactive and MT1-MMP act inh inactive.
Screening CCCCn1c(N)c(N(C(=O)CSc2nnnn2-c2ccccc2C)C2CCCC2)c(=O)[nH]c1=O returned sPLA2-III inh inactive, TAG inh inactive and MT1-MMP act inh inactive.
For CN1C2CCC1CC(NC(=O)c1ccc(Cl)cc1)C2 (configuration not stated) the results were sPLA2-III inh inactive, Efflux pump inh inactive, TAG inh inactive and MT1-MMP act inh inactive.
`CCC(C(=O)OCCOCCN(CC)CC)c1ccccc1` (configuration not stated) gave sPLA2-III inh 20, Efflux pump inh inactive, TAG inh inactive, MT1-MMP act inh inactive, sPLA2 confirm inactive and BODIPY interf inactive.
For Cc1nc2ccc(Cl)cc2c(-c2ccccc2)c1C(=O)N(C)C the results were sPLA2-III inh inactive, Efflux pump inh inactive and MT1-MMP act inh inactive.
Screening CC(C)N1CCCCC(NC(=O)c2ccccc2)C1=O (configuration not stated) returned sPLA2-III inh 22, sPLA2 confirm inactive and BODIPY interf inactive.
For COC(CNC(=O)c1ccc(N2CCC3(CC2)OCCO3)c([N+](=O)[O-])c1)OC the results were sPLA2-III inh 23, Efflux pump inh inactive, MT1-MMP act inh inactive, sPLA2 confirm inactive and BODIPY interf inactive.
O=c1nc(N/N=C/c2c[nH]c3ccccc23)cn[nH]1 was read as sPLA2-III inh inactive, Efflux pump inh inactive, TAG inh inactive and MT1-MMP act inh inactive.
Screening OC[C@@H]1CN(Cc2ccncc2)C[C@H](n2cnc3c(NC4CCCC4)ncnc32)O1 returned sPLA2-III inh 21, TAG inh inactive, MT1-MMP act inh inactive, sPLA2 confirm inactive and BODIPY interf inactive.
For CC12CCC(C(=O)NCCCN3CCOCC3)(C(Br)C1=O)C2(C)C (configuration not stated) the results were sPLA2-III inh 21, Efflux pump inh inactive, TAG inh inactive, MT1-MMP act inh inactive, sPLA2 confirm inactive and BODIPY interf inactive.
`COCCNC(=S)N/N=C(\C)c1ccccc1O` gave sPLA2-III inh 43, Efflux pump inh inactive, MT1-MMP act inh inactive, sPLA2 confirm 22 and BODIPY interf inactive.
`CC12CCCC[C@@H]1CCC1C2CCC2(C)C1CC[C@@]2(O)CNCCO` (some centres not stated) gave sPLA2-III inh 25, Efflux pump inh inactive, MT1-MMP act inh inactive, sPLA2 confirm inactive and BODIPY interf inactive.
`O=S(=O)(c1ccc(NC(=S)Nc2ccccc2)cc1)N1CCOCC1` gave sPLA2-III inh inactive, Efflux pump inh inactive and MT1-MMP act inh inactive.
COC(=O)c1ccccc1C(=O)N1CCC(CCC(=O)NC2CC2)CC1 was read as sPLA2-III inh inactive, Efflux pump inh inactive and MT1-MMP act inh inactive.
Screening C[C@@H]1CN([C@H](C)CO)C(=O)CCCn2nncc2CO[C@H]1CN(C)C(=O)c1ccc(N2CCN(C)CC2)cc1 returned sPLA2-III inh 19, TAG inh inactive, MT1-MMP act inh inactive, sPLA2 confirm inactive and BODIPY interf inactive.
`CCOc1cc(NC(=S)NCc2ccccc2)c(OCC)cc1NC(=O)C(C)C` gave sPLA2-III inh 20, Efflux pump inh inactive, MT1-MMP act inh inactive, sPLA2 confirm 29, BODIPY interf inactive and BODIPY interf DR inactive.
